By inhibition is commonly meant the relative decrease from the control value, in per cent.

Activity calls are given as the source filed them.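 How the source made its calls, unless noted: active means inhibition above 20% together with a positive visual image hit; inconclusive means visual image hit but inhibition not above 20%; inactive means no visual image hit.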

A short description of experiment [1]: inhibitors of TNFa-induced NFkB p65 translocation, primary screen, imaging, HUVEC, MLSMR starter and 10KST1 sets (AID 438).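 Further: compound added about 3h40 before a 20 min TNFalpha stimulation.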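 On inhibition: signal is the nuclear over cytoplasmic p65 intensity ratio per well.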 The following applies: HUVEC TNFa-induced p65 nuclear translocation; cell count: measured here: nuclei count (cytotoxicity indicator), at 2.08 µM; inhibition: at 2 µM, stronger effect = higher value, 0% TNFa-plus-vehicle, 100% no-TNFa wells.
Experiment [2] can be described thus: inhibitors of E-selectin induction by TNFa, primary screen, imaging, HUVEC, immunofluorescence, MLSMR starter and 10KST1 sets (AID 487;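 active means visually confirmed hit in the image check and inhibition above 20%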;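 on inhibition: signal is fraction of cell area covered by stained E-selectin grains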;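 on nuclei count: 100% = median nuclei count of all wells on the same plate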). Particulars: HUVEC TNFalpha-induced E-selectin immunofluorescence imaging, at 2 µM; inhibition: stronger effect = higher value; nuclei count: measured here: cell number, toxicity.
The nature of experiment [3]: DUSP6 inhibitors restoring Erk phosphorylation by chemical complementation, primary imaging in DUSP6-transfected HeLa (AID 609;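 active means compounds giving at least 50% inhibition in the cell-based MKP-3 phosphatase rescue imaging test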;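 on inhibition: phospho-Erk level distribution per well compared with pooled transfected vehicle control wells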). Particulars: HeLa MKP-3 transfected, phospho-Erk imaging KS statistic, at 10 µM, cells stimulated with TPA for 15 min.
In experiment [4] the target is Dual specificity protein phosphatase 6 (Homo sapiens) (UniProt Q16828). The experiment is described as above. The following applies: HeLa MKP-3 transfected, phospho-Erk imaging KS statistic; at 10 µM; stronger effect = higher value; cells stimulated with TPA for 15 min.
The target of experiment [5] is Voltage-gated potassium channel subunit beta-2 (Rattus norvegicus) (UniProt P62483). The experiment in a line: KvBeta enzyme negative modulators, primary screen, biochemical, NADPH fluorescence (AID 622;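 active means fluorescence slope higher than the sample average by over 3 SD, cut at about -0.22 in these data, passing the limit was not always enough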;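 further: slope of raw intensity against log time taken from 70 to 1610 s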). The following applies: recombinant KvBeta, 4-cyanobenzaldehyde reduction, at 10 µM, stronger effect = higher value.
Experiment [6] shares this target. The experiment in a line: KvBeta positive modulators, primary screen, biochemical, NADPH fluorescence (AID 623;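 active means NADPH fluorescence slope more negative than the mean of all samples by about 3 SD, 99.7% confidence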;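 further: fluorescence intensity change per second fitted from 20 to 320 s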). Particulars: Recombinant KvBeta, NADPH fluorescence decrease slope, 10 min; at 10 µM; stronger effect = lower value.
Experiment [7] deals with Alpha-2C adrenergic receptor (Homo sapiens) (UniProt P18825). The experiment in a line: modulators of alpha2C/GIRK thallium flux, primary screen, cell-based, HEK293 alpha2C/GIRK1/2 (AID 624;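 active means fluorescence slope after compound addition differing from the mean of all screened samples at 99.7% confidence, in either direction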;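 further: slope of fluorescence ratio to pre-addition baseline per second over 15 to 24 s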). Particulars: thallium flux BTC fluorescence, at 10 µM, actives lie on both sides.
The nature of experiment [8]: inhibitors of larval lipid processing in zebrafish, primary screen, whole organism, PED6 fluorescence, gall bladder and intestine (AID 686;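 active means a full or partial loss of lipid-probe fluorescence in the fish gall bladder, intestine or both, judged by eye; inactive means no fluorescence loss, or compound toxic to the fish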;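 further: larvae 5 to 7 days old with five fish per well; signal comes from phospholipase A2 cleavage of quenched PED6 carried via bile; overnight exposure to compound and PED6 before scoring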). The following applies: Zebrafish larvae PED6 lipid processing, fluorescence scoring; screened at 20 µM (by protocol). The essentials: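 Also added: quenched phospholipase substrate PED6, 100 nM final, ingested by larvae; System: zebrafish larvae, 5-7 d; Quantity: 5 larvae per well; Compound: 20 µM single dose; Schedule: overnight compound and PED6 incubation; Read-out: visual per-well fluorescence inhibition score; Measured by: By-eye fluorescence microscopy; Medium: E3.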

Experiment [9] is described as follows: inhibitors of Chlamydomonas gravitaxis, primary screen, whole organism, Chlamydomonas reinhardtii, WT vs cilia-less mutant, absorbance, 96-well (AID 463189;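 active means inhibition at or above 50% relative to wild type and mutant plate controls; inactive means inhibition below 50%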;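 further: 0% = wild type cc124 cells in DMSO and 100% = ciliumless bld1 mutant cells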). The following applies: OD600 absorbance, 2 days, at 10 µM, stronger effect = higher value.
The mark [10] stands for this setting: measured here: cell density z-score.
Setting [11] is: measured here: nuclear c-Myc green intensity z-score.
The mark [12] stands for this setting: measured here: nuclear pErk red intensity z-score, stronger effect = higher value.

Alpha-2C adrenergic receptor (Homo sapiens), sequence (P18825 whole entry, looked up): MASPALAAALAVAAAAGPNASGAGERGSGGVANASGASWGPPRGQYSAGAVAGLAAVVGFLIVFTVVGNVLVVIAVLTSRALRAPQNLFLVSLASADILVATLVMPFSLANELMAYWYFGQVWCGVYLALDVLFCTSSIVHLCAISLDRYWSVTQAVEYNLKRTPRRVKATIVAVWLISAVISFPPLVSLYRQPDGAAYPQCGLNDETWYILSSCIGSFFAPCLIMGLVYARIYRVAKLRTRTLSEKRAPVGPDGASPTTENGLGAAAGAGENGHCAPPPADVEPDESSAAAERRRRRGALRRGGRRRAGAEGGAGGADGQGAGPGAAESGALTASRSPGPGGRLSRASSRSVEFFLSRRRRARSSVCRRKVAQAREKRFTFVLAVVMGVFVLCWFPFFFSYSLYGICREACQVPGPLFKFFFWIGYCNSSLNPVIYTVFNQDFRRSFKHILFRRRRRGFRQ
Dual specificity protein phosphatase 6 (Homo sapiens), sequence (Q16828 whole entry, looked up): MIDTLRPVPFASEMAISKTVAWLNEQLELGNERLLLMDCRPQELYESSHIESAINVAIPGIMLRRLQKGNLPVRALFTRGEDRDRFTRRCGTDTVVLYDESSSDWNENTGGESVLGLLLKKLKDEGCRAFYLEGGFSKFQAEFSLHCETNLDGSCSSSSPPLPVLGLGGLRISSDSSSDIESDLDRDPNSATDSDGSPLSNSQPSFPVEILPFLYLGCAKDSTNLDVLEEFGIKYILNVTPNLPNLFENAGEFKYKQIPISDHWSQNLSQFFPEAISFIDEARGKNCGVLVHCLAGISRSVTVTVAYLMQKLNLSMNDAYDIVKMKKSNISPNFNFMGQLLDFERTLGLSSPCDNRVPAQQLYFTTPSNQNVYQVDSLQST
Voltage-gated potassium channel subunit beta-2 (Rattus norvegicus), sequence (P62483 whole entry, looked up): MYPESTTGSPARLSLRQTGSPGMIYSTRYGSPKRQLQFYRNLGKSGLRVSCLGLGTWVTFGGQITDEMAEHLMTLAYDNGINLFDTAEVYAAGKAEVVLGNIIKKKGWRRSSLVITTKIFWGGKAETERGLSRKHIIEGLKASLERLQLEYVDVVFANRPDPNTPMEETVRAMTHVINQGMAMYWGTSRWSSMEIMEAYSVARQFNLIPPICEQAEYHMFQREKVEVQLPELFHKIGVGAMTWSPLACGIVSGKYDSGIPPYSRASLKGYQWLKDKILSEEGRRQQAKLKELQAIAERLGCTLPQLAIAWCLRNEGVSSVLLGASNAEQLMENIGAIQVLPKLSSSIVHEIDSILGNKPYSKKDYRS

Regarding `COc1cc(-c2nn3c(-c4ccco4)nnc3s2)cc(OC)c1OC`, the cell count in [1] turned out to be 483. Besides, the inhibition in experiment [1] was -2.2% (inactive); in experiment [2] it was -67.5% (inactive); in [4], -2.47% (inactive); in experiment [9], 4.86% (inactive). In experiment [2], this molecule had a nuclei count of 99.3%. Also, the z-score is -0.638 in [3] (setting [10]), -0.467 in [3] (setting [11]) and 0.841 in [3] (setting [12]). The fluorescence slope in experiment [5] was -0.471 (inactive). Besides, in [6], the NADPH fluorescence slope was 3.2e-05 (inactive). Besides, the slope in experiment [7] is 0.0061 (inactive). Moreover, the call in experiment [8] was inactive.

Take `Cc1ccc(N2C(=O)CC(N(O)C3CC(=O)N(c4ccc(C)cc4)C3=O)C2=O)cc1` (stereo unspecified): in [1], the cell count was found to be 364. For the same molecule, the inhibition in experiment [1] is 0% (inactive); in experiment [2], 28.2% (inactive); in experiment [4] it was -0.584% (inactive); in experiment [9], 54.9% (active). Also, the nuclei count in experiment [2] was 126%. Also, the figures for the z-score in [3] (setting [10]), in experiment [3] (setting [11]) and in experiment [3] (setting [12]) were 0.996, 0.402 and 0.988, respectively. Besides, the fluorescence slope in [5] was -0.427 (inactive). In experiment [6], the NADPH fluorescence slope was -0.000136 (inactive). Also, the slope in [7] is 0.0056 (inactive). For the same molecule, the call in experiment [8] was inactive.

On to `CC(=O)Oc1ccccc1C1OCCN1C(C)=O` (stereo unspecified), for which the cell count in [1] was 619. Also, the inhibition is -6.5% (inactive) in experiment [1], -38.8% (inactive) in [2], -2.69% (inactive) in experiment [4] and -5.26% (inactive) in experiment [9]. Besides, in [2], the nuclei count was 170%. In addition, the z-score was -0.208 in experiment [3] (setting [10]), -0.565 in experiment [3] (setting [11]) and 1.43 in experiment [3] (setting [12]). For the same molecule, the fluorescence slope in [5] was -0.375 (inactive). Besides, the NADPH fluorescence slope in experiment [6] was -2.3e-05 (inactive). Also, the slope in [7] is 0.00518 (inactive). Moreover, the outcome in experiment [8] was inactive.

Regarding `CC1(C(=O)O)CCC(C(=O)NC2CCCCCC2)C1(C)C` (stereo unspecified), in experiment [1], the cell count was found to be 542. Also, the inhibition was -9.8% (inactive) in experiment [1], -131% (inactive) in experiment [2], 28.6% (inactive) in experiment [4] and 28.8% (inactive) in experiment [9]. This molecule also yielded a nuclei count in experiment [2] of 196%. The z-score in experiment [3] (setting [10]) was 1.72; in experiment [3] (setting [11]), -0.55; in experiment [3] (setting [12]), -1.37. The fluorescence slope in [5] is -0.513 (inactive). Further, in [6], the NADPH fluorescence slope was -0.000107 (inactive). In experiment [7], the slope is 0.00621 (inactive). Also, the call in experiment [8] was inactive.

Regarding `CN1C2C=C3C(C#N)=C(N)C(C#N)(C#N)[C@@H](c4cccs4)C3C1CC2` (stereo partly specified), in experiment [1], the cell count was 494. Moreover, the inhibition in experiment [1] is -6.5% (inactive); in experiment [2], -7.4% (inactive); in experiment [4], 22.7% (inactive); in [9] it was -3.84% (inactive). This molecule also returned a nuclei count in [2] of 116%. Also, the z-score in experiment [3] (setting [10]) was 0.352; in experiment [3] (setting [11]), -1.56; in [3] (setting [12]), 0.939. Moreover, the fluorescence slope in [5] was -0.419 (inactive). Besides, in [6], the NADPH fluorescence slope was 2.6e-06 (inactive). Further, the slope in experiment [7] was 0.00481 (inactive). The molecule was classed as inactive in experiment [8].

Turning to `c1coc(-c2nc3nc4ccccc4nc3n2-c2ccc3c(c2)OCCO3)c1`, the cell count in experiment [1] stood at 365. Also, the inhibition in experiment [1] was -1.4% (inactive); in experiment [2] it was -29.5% (inactive); in experiment [4], 11.4% (inactive); in experiment [9], 12.2% (inactive). In [2], this molecule returned a nuclei count of 152%. In addition, the z-score in experiment [3] (setting [10]) is 0.934; in experiment [3] (setting [11]), 0.669; in [3] (setting [12]) it was -1.25. In addition, the fluorescence slope in [5] is -0.363 (inactive). The NADPH fluorescence slope in [6] is -0.000166 (inactive). The slope in experiment [7] is 0.00503 (inactive). In experiment [8], the result was inactive.

In the case of `[N-]=[N+]=CC(=O)c1ccnc(C(=O)C=[N+]=[N-])c1`, in experiment [1], the cell count turned out to be 544. Further, the inhibition is -10.2% (inactive) in experiment [1], -164% (inactive) in experiment [2], 21.8% (inactive) in experiment [4] and 3.22% (inactive) in experiment [9]. For the same molecule, the nuclei count in experiment [2] came out at 136%. For the same molecule, the values for the z-score in experiment [3] (setting [10]), in experiment [3] (setting [11]) and in experiment [3] (setting [12]) were 1.23, -1.66 and -0.478, respectively. In addition, in experiment [5], the fluorescence slope is -0.54 (inactive). The NADPH fluorescence slope in experiment [6] is -6.3e-05 (inactive). Moreover, the slope in experiment [7] was 0.00557 (inactive). Besides, the outcome in [8] was inactive.

For the origin of these results see PubChem BioAssay.
